This note sets out measurements from PubChem BioAssay AID1424 (The Scripps Research Institute Molecular Screening Center, 2008).

The campaign covered roughly 220,000 compounds. About 390 (0.18%) were called active.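 Rule for the calls: active = activation above its plate's cutoff, the mean activation of test wells on that plate plus 3 SD (cut at about 19% in these data); inactive = the rest.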 For the sample, actives were picked, then their nearest neighbours and some compounds at random. Residues, ends and D or L forms follow the SMILES beside them. *: point of attachment. OPac = O=C(CO*)c1ccccc1; Bz = O=C(c1ccccc1)*

This assay concerns transient receptor potential cation channel N1 (TRPN1/NompC), Danio rerio. The experiment in a line: TRPN1 activation via calcium influx – cell-based, HEK293, calcium fluorescence, zebrafish, primary screen (AID 1424).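 Note: 0% = DMSO alone and 100% = 87 µM carbachol.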 The settings on record: HEK293 zebrafish TRPN1-YFP, Fluo-8 calcium fluorescence; at 3 µM; hits give high values; 100% = response to 87 µM carbachol. In outline: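 Material: zebrafish TRPN1-YFP in HEK293 cells. Doses: one dose of 3 µM, 0.3% DMSO. Incubation: dye 1 h 37 °C plus 30 min RT. Measured by: intracellular calcium fluorescence with Fluo-8.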
As to `CCOc1ccc(-n2c(O)c(/C=N/c3ccnn3Cc3ccncc3)c3ccccc3c2=O)cc1`, the activation is 0.39% (inactive). With `CCOc1ccccc1N1CN(Cc2ccccc2)CNC1=S`, the activation is -0.98% (inactive). The value for `CSc1ncccc1C(=O)OCc1ccc(Br)cc1` was -0.54% (inactive); that for `CC(NC(=O)COC(=O)c1ccc2c(c1)OCO2)c1ccccc1` (configuration not stated) was 1% (inactive). In the case of `Cc1ccc2[nH]cc(CCNC(=O)c3ccc([N+](=O)[O-])cc3)c2c1` it was -0.48% (inactive); in that of `CCCc1nnc(SCC(=O)N2C(C)CCCC2C)n1CC` (configuration not stated), 37.6% (active). The value for `Cn1nnnc1-c1cc(Cl)cc(Cl)c1` was -0.59% (inactive). Take `CCOc1ccc2c(=O)c(-c3ccc4c(c3)OCCCO4)c(C)oc2c1`: the activation was -1.72% (inactive). Turning to `COc1cccc(NC(=O)COC(=O)CCOc2ccccc2OC)c1`, the activation is -1.34% (inactive).

As for `Cc1cc(N2CCN(c3ccc(F)cc3)CC2)n2ncnc2n1`, the activation was 1.97% (inactive). With `COC(=O)c1ccc(CN2CCC(CO)(Cc3ccc(OC)cc3)CC2)cc1`, the activation is 4.67% (inactive). In the case of `Cn1cc(S(=O)(=O)NC(c2ccccc2)c2ccccc2)c(=O)n(C)c1=O` it was 1.45% (inactive); in that of `CC(C)(C)NC(=O)CN1CCC(NC(=O)C23CC4CC(CC(C4)C2)C3)CC1`, 2.37% (inactive); in that of `CC1C(=O)NC(=O)C1c1ccccc1` (configuration not stated), 0.95% (inactive).

Consider `Oc1ccc2ccc3cccc[n+]3c2c1`, for which the activation is 33.7% (active). In the case of `O=C(CCN1CCN(c2ccccc2)CC1)NNC(=S)Nc1ccccc1` it was 2.77% (inactive). In the case of `O=S(=O)(/N=C(/Nc1ccccc1)c1ccccc1)c1cccs1`, the activation was -0.34% (inactive). As for `COc1cc(NC(=O)c2cccnc2SC)cc(OC)c1`, the activation was -0.29% (inactive). Regarding `CCCCCc1ccc(-c2ccc(OCC)cc2)nc1`, the activation was 1.46% (inactive). With `CCN1/C(=C/C(=S)Nc2ccccc2)Sc2ccccc21`, the activation was -1.89% (inactive). The value for `CCOC(=O)/C(C#N)=C/c1ccc(N2CCCCC2)cc1` was 2.02% (inactive); that for `COCCCNC(=O)CNC(=S)N(Cc1cc(OC)c(OC)c(OC)c1)C1CCCC1` was 0.25% (inactive). In the case of `CCOC12CC(C)(C)CC(C)(CC3=C1C(=O)CC(C)(C)C3)C2` (configuration not stated) it was 1.01% (inactive); in that of `CC1(C)CC(=O)C(C2c3ccccc3S(=O)(=O)c3ccccc32)C(=O)C1`, -1.19% (inactive).

Regarding `CC(C)(C)NC(=O)CN(C(=O)c1csnn1)c1ccccc1-c1ccccc1`, the activation is 1.04% (inactive). In the case of `CCN(Cc1ccccc1)S(=O)(=O)c1cc(C(=O)O)ccc1OC` it was -2.45% (inactive); in that of `Cc1ccc(-n2c(C)cc(/C=N/Nc3ccc([N+](=O)[O-])cn3)c2C)c(C)c1`, -0.82% (inactive); in that of `CCN1CCN(CCNC(=O)c2ccc(/C=C3/Sc4ccccc4N(Cc4cccc(C)c4)C3=O)cc2)CC1`, 4.77% (inactive). In the case of `CN(C)c1ccnc2sc(C(=O)c3ccccc3)c(N)c12` it was -2.41% (inactive); in that of `O=C(O)CCN(Cc1ccccc1)S(=O)(=O)c1c(Cl)cccc1Cl`, 0.3% (inactive); in that of `O=C(Nc1nncs1)c1ccccc1NS(=O)(=O)c1cccs1`, -0.5% (inactive). In the case of `Cc1cc(C)c(S(=O)(=O)N2CCOCC2)cc1C` it was -0.54% (inactive); in that of `CC(C)(C)c1cc(NC(=O)NN2CCOCC2)nn1-c1c(Cl)cc(Cl)cc1Cl`, 0.61% (inactive). For the molecule `CN(C)CCCN(Cc1cc2cc3c(cc2[nH]c1=O)OCCO3)C(=O)NC1CCCCC1`, the activation was 1.71% (inactive). The value for `Cc1cc(=O)oc2cc(OCCC[n+]3ccccc3)ccc12` was 0.59% (inactive). In the case of `Cc1occc1C(=O)Nc1nnc(-c2ccncc2)s1` it was 0.89% (inactive); in that of `CC(C)Cc1nc(Cl)c(C#N)c2c1CCC2`, -2.32% (inactive); in that of `O=C(NCCCN1CCN(c2ccc(F)cc2)CC1)Nc1ccc([N+](=O)[O-])cc1`, 10.4% (inactive). Consider `O=C(Cc1c(F)cccc1Cl)Nc1ncc([N+](=O)[O-])s1`, for which the activation is 18.3% (inactive). Turning to `N#C/C(=C/c1cccc([N+](=O)[O-])c1)c1nnc2n1CCCCC2`, the activation was 2.1% (inactive). The value for `Cc1cc(C)cc(OCC(=O)O/N=C(\N)Cc2ccc([N+](=O)[O-])cc2)c1` was -1.73% (inactive). In the case of `COc1ccc(C(=O)N/N=c2\oc3ccccc3cc2C(N)=O)cc1` it was 1.99% (inactive); in that of `COc1c(C)cc(C(=O)C2CCCN(S(=O)(=O)c3c(C)noc3C)C2)cc1C` (configuration not stated), -0.64% (inactive). For `CCn1c(CSc2ncccn2)nnc1SCC(=O)N1c2ccccc2CC1C` (configuration not stated), the activation was -0.46% (inactive). On to `NS(=O)(=O)c1ccc(NC(=O)COC(=O)c2ccc(Cl)nc2)cc1`, for which the activation was 1.46% (inactive). On to `COc1cc(NC(=S)NCCSc2ccc(C)cc2)cc(OC)c1`, for which the activation is -3.08% (inactive). The value for `CN1CCN(NC(=O)c2ccc(S(=O)(=O)N3CCCCCC3)cc2)CC1` was 1.34% (inactive); that for `O=C(COC(=O)c1ccco1)NCc1ccc(Cl)cc1` was 0.49% (inactive).

In the case of `CN1CCN(c2cc3c(cc2F)c(=O)c(C(=O)O)cn3CCF)CC1`, the activation was 1.93% (inactive). In the case of `c1ccc2c(c1)OCCOCCOCCO2` it was -2.17% (inactive). In the case of `Cc1cccc(OCC(=O)NC(=S)Nc2ccccc2N2CCOCC2)c1` it was -0.19% (inactive). `COCCN(Cc1nc(-c2ccc(C(F)(F)F)cc2)no1)C(C)C`: the activation is 0.76% (inactive).

`CC(C)OC(=O)CN1CCN(c2ccc(Cl)cc2)CC1`: the activation is 4.98% (inactive). In the case of `CC(C)n1c(NCc2c[nH]c3ccccc23)nc2ccccc21` it was -0.19% (inactive). In the case of `CC(=O)Nc1ccccc1C(=O)C(=O)Nc1ccc(F)cc1` it was 0% (inactive); in that of `CC(=O)Nc1ccc(S(=O)(=O)NC2(C(F)(F)F)C(=O)Nc3c2c(=O)[nH]c(=O)n3Cc2ccccc2)cc1` (configuration not stated), 2.33% (inactive); in that of `Cc1cc(C)c(OCCN2CC(C)OC(C)C2)c(Br)c1` (configuration not stated), -2.75% (inactive). The value for `CN(CC(=O)Nc1cccc(F)c1)CC(=O)Nc1cccc([N+](=O)[O-])c1` was 44.2% (active); that for `C/C=N/N(c1ccccc1)c1ccccc1` was 0.69% (inactive); that for `COC(=O)c1ccccc1NC(=O)c1ccccc1NS(C)(=O)=O` was -1.95% (inactive). Regarding `NS(=O)(=O)c1ccc(NC(=O)COC(=O)c2cc3ccccc3oc2=O)cc1`, the activation was 0.38% (inactive). For the molecule `COc1cc(-c2cc(C(=O)OCC(=O)Nc3ccc4c(c3)OCO4)c3ccccc3n2)cc(OC)c1OC`, the activation is -1.87% (inactive). For the molecule `COc1cc(OC)c(C(=O)NC2CCCCCC2)cc1OC`, the activation is 32.1% (active). In the case of `CC#CC[N+](C)(C)CCCCCC` it was -0.58% (inactive).

Turning to `O=C(NN=C1CCC(=NNC(=O)c2cccnc2)CC1)c1cccnc1`, the activation is 1.24% (inactive). In the case of `Cc1c(Cl)cccc1NC(=O)Nc1ccc(C(=O)N2CCCC2)cc1` it was -0.96% (inactive); in that of `COc1ccc(C(=O)N/N=C(\C)CC(=O)Nc2ccc(Cl)cn2)cc1`, -1.34% (inactive). Turning to `COCCN(Cc1cc2cc3c(cc2nc1Cl)OCO3)C(=O)c1cccc(C)c1`, the activation is 0.19% (inactive).

Turning to `COc1ccc(S(=O)(=O)NC(C)C)cc1C(=O)NC1CCCCC1`, the activation is -0.93% (inactive). The value for `O=C(O)c1cccc(N2C(=O)Nc3ccccc3N2O)c1` was -0.51% (inactive). The value for `N#C/C(=C/c1ccc(N2CCCCC2)o1)C(=O)NCCc1c[nH]c2ccccc12` was 29.5% (active); that for `O=C(CCc1ccccc1)Nc1ncc([N+](=O)[O-])s1` was 9.35% (inactive). In the case of `Cc1ccc(O)c(NC(=O)COc2cc(C)ccc2C)c1` it was -0.38% (inactive); in that of `Cc1ccc(N2CCN(S(=O)(=O)c3ccc(F)cc3)CC2)c(C)c1`, -1.18% (inactive).

Regarding `CCc1cccc(C)c1NC(=O)COC(=O)Cc1ccsc1`, the activation was -0.93% (inactive). In the case of `O=C(CNC(=O)c1ccccc1)NCC(=O)OCC(=O)c1ccccc1` (Bz-Gly-Gly-OPac) it was 1.5% (inactive). Regarding `Cc1nc(S(=O)(=O)c2ccc(Br)cc2)nc2c1CCC2`, the activation was 0.17% (inactive). As to `CCN1/C(=C/c2ccc3ccc(C)cc3[n+]2CC)Sc2ccccc21`, the activation is 30.7% (active).

In the case of `O=C(COc1ccccc1)N1CCN=C1SCc1cccc(F)c1`, the activation was -0.02% (inactive).

In the case of `Cc1cc(C)n(Cc2cnc(N3CCOCC3)s2)n1`, the activation is 0.48% (inactive). With `NC(=O)c1ccc(NC(=O)COC(=O)c2c3c(nc4ccccc24)/C(=C\c2ccc4c(c2)OCO4)CCC3)cc1`, the activation was 41.6% (active). In the case of `O=C(c1snnc1-c1ccccc1)N1CCOCC1` it was -0.06% (inactive); in that of `CCc1ccc(NC(=O)C(C)OC(=O)/C=C/c2cccc([N+](=O)[O-])c2)cc1` (configuration not stated), 2.04% (inactive). For `CC(C)c1ccc(NC(=S)NC2CC3C=CC2C3)cc1` (configuration not stated), the activation was 1.72% (inactive). On to `COc1ccc(C(=O)N/N=C2\CCS(=O)(=O)c3ccc(F)cc32)cc1OC`, for which the activation was 2.13% (inactive).

Turning to `COc1cc(OC)c(-n2c(C)cc(C=O)c2C)cc1Cl`, the activation is -1.14% (inactive). In the case of `Cc1nc2sc(C(=O)c3ccccc3)c(N)c2c2c1CCCC2` it was -0.99% (inactive); in that of `O=C(CNCc1ccc(Cl)cc1)Nc1cccc(C(=O)O)c1`, 0.21% (inactive); in that of `CCN(CC)c1ccc2cc(C(=O)O)c(=O)oc2c1`, 1.02% (inactive).

As for `CC(NC(=O)COC(=O)c1cc(=O)[nH]c2ccccc12)c1ccccc1` (configuration not stated), the activation was 2.26% (inactive). As to `O=C(NCCCn1ccnc1)C(=O)NCC1OCCN1S(=O)(=O)c1cc(F)ccc1F` (configuration not stated), the activation was 1% (inactive). Consider `Cc1nn(-c2cc(Cl)ccc2N)c(=O)c2ccccc12`, for which the activation is -1.21% (inactive). The value for `Nc1c(C(=O)c2cccs2)sc2nsc(SCCN3CCCCC3)c12` was 33.7% (active).

Turning to `Cc1ccc(C(=O)Nc2nnc(-c3ccncc3)s2)o1`, the activation is 1.91% (inactive).

Take `CCCCC(=O)NNC(=S)NC(=O)C(c1ccccc1)c1ccccc1`: the activation is 84.8% (active).

With `COCc1c(N)c(C)nc(Cl)c1C#N`, the activation is -0.99% (inactive). In the case of `Cn1cnc(C(F)(F)F)c1-c1ccc([N+](=O)[O-])cc1` it was -1.25% (inactive).
